Among the data in ChEMBL document CHEMBL4431346, “2-Oxoamide inhibitors of cytosolic group IVA phospholipase A2 with reduced lipophilicity” (Bioorg Med Chem, 2016) are inhibition and XI50 (mole fraction) values, retold here.

For assay [1], the target named is T1, Cytosolic phospholipase A2 (Homo sapiens) (UniProt P47712).
T1 sequence (whole entry): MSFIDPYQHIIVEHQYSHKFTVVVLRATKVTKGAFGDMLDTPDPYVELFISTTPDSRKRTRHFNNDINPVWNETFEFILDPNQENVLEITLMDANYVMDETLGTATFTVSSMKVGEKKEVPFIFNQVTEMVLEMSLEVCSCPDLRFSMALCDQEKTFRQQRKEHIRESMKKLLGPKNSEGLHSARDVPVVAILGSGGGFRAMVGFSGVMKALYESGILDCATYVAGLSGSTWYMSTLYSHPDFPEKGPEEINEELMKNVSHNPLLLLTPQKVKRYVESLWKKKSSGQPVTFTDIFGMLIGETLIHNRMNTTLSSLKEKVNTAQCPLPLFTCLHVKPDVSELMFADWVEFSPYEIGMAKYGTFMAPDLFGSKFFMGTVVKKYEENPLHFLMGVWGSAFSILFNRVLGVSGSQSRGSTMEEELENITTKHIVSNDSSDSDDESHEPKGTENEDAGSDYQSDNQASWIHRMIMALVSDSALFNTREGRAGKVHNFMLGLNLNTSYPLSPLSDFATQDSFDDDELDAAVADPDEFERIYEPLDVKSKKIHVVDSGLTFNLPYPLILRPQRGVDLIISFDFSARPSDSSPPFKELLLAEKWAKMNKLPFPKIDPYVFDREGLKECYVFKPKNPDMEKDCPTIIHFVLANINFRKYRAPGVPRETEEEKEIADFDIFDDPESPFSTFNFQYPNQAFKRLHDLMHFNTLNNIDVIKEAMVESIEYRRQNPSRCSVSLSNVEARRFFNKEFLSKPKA
As to the kind of experiment: Inhibition of human group 4A cPLA2 using PAPC/[14C]-labeled PAPC as substrate at 0.091 mole fraction after 30 mins by mixed micelle-based assay relative to control. Summed up:
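Screened at 0.091 mole fraction inhibitor against human GIVA cPLA2. Micelles: 400 μM Triton X-100, 97 μM PAPC, 1.8 μM 14C-PAPC, 3 μM PIP2 in 100 mM HEPES pH 7.5 with 90 μM CaCl2, 2 mM DTT and 0.1 mg/ml BSA. Average percent inhibition is reported; 25% or less is designated N.D.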

The target in assay [2] is T2, 85/88 kDa calcium-independent phospholipase A2 (Homo sapiens) (UniProt O60733).
T2 sequence (whole entry): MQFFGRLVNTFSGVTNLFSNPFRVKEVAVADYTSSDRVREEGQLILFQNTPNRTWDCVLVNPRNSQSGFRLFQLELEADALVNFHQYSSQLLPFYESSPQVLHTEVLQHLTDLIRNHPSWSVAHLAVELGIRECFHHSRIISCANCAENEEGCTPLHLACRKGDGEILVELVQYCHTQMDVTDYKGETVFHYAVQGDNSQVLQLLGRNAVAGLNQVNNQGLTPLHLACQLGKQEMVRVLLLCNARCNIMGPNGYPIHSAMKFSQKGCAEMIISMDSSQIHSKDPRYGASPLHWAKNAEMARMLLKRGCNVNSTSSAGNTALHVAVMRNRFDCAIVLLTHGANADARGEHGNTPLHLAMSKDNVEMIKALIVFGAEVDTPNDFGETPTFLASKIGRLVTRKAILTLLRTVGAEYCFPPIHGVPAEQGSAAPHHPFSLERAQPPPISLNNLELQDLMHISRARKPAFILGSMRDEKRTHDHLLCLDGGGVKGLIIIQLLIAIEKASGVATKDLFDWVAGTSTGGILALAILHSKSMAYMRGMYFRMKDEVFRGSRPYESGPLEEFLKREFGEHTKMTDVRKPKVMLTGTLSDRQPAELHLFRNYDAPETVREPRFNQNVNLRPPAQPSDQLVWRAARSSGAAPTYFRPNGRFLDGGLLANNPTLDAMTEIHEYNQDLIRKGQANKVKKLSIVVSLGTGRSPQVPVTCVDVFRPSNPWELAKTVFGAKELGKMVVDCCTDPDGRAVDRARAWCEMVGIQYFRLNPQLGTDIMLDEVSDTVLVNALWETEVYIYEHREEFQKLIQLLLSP
As to the kind of experiment: Inhibition of human group 6A iPLA2 using PAPC/[14C]-labeled PAPC as substrate at 0.091 mole fraction after 30 mins by mixed micelle-based assay relative to control. Summed up:
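Human GVIA iPLA2 was single-point screened at 0.091 inhibitor mole fraction. Micelles: 400 μM Triton X-100, 98.3 μM PAPC, 1.7 μM 14C-PAPC in 100 mM HEPES pH 7.5, 2 mM ATP, 4 mM DTT. Average percent inhibition is given; 25% or less is treated as no inhibition (N.D.).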

Another assay is filed under the species Homo sapiens. Description: Inhibition of human group 5 sPLA2 using PAPC/[14C]-labeled PAPC as substrate at 0.091 mole fraction after 30 mins by mixed micelle-based assay relative to control. The method, boiled down: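 Human GV sPLA2 was tested at 0.091 mole fraction inhibitor in mixed micelles of 400 μM Triton X-100, 98.3 μM PAPC and 1.7 μM 14C-labeled PAPC. Average percent inhibition is reported; 25% or less is designated N.D.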

Assay [3] concerns the target T1, Cytosolic phospholipase A2 (Homo sapiens). Description: Inhibition of human group 4A cPLA2 using PAPC as substrate preincubated for 5 mins with substrate followed by enzyme addition for 30 mins by mixed micelle-based assay. The method, boiled down:
(§1)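 Human GIVA cPLA2 in mixed micelles: 400 μM Triton X-100, 97 μM PAPC, 1.8 μM 14C-labeled PAPC and 3 μM PIP2. Buffer was 100 mM HEPES pH 7.5 with 90 μM CaCl2, 2 mM DTT and 0.1 mg/ml BSA. XI(50) is the inhibitor mole fraction in the total substrate interface giving 50% inhibition. It was measured only for compounds exceeding 85% inhibition at the 0.091 screen.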

Assay [4] has as its target T2, 85/88 kDa calcium-independent phospholipase A2 (Homo sapiens). Description: Inhibition of human group 6A iPLA2 using PAPC as substrate preincubated for 5 mins with substrate followed by enzyme addition for 30 mins by mixed micelle-based assay. Summed up: (§2)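 For human GVIA iPLA2, micelles held 400 μM Triton X-100, 98.3 μM PAPC and 1.7 μM 14C-PAPC. Buffer was 100 mM HEPES pH 7.5 with 2 mM ATP and 4 mM DTT. XI(50) is the inhibitor mole fraction in the total substrate interface causing 50% inhibition. It was determined for compounds exceeding 85% inhibition at 0.091 mole fraction.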

Assay [5] has the same target. Description: Inhibition of human group 6A iPLA2 using PAPC/[14C]-labeled PAPC as substrate after 30 mins by mixed micelle-based assay. The method, boiled down: as §2
Assay [6] concerns the target T1, Cytosolic phospholipase A2 (Homo sapiens). As to the kind of experiment: Inhibition of human group 4A cPLA2 using PAPC/[14C]-labeled PAPC as substrate after 30 mins by mixed micelle-based assay. Summed up: as §1
Assay [7] shares this target. As to the kind of experiment: Inhibition of human group 4A cPLA2 using [14C]-labeled PAPC as substrate after 30 mins by mixed micelle assay based liquid scintillation counting. The method, boiled down:
as §1

Bounds are passed on as bounds.

Turning to `Cc1ccc(S(=O)(=O)NCCCCCCCCCCC(=O)C(=O)NCCCC(=O)O)cc1`, the inhibition (in assay [1]; in assay [2]; in the assay listed under Homo sapiens) was below 25% in each case.

As to `CCCCCCCCCCCCCCC(=O)C(=O)NCCCC(=O)OCC`, the results for the XI50 (mole fraction) in assay [3] and in assay [4] were 0.022 and 0.027, respectively.

Consider `CCCCCCOc1ccc(OCCCC(=O)C(=O)NCCCC(=O)O)cc1`, for which the inhibition was 63.6% in assay [1], 81.1% in assay [2] and below 25% in the assay filed under Homo sapiens.

In the case of `CCCCCCCCc1ccc(OCCCC(=O)C(=O)NCCCC(=O)OCC)cc1`, the inhibition came out at 49.3% in assay [1], 94.7% in assay [2] and 40.6% in the assay listed under Homo sapiens. The XI50 (mole fraction) in assay [5] is 0.014.

Regarding `CCCCCCOc1ccc(CCCCC(=O)C(=O)NCCCC(=O)OCC)cc1`, the inhibition was above 85% in assay [1], 95.1% in assay [2] and 33.8% in the assay listed under Homo sapiens. For the same compound, the XI50 (mole fraction) in assay [6] was 0.02; in assay [5] it was 0.013.

In the case of `CCCCCCCCCCCCCCC(=O)C(=O)NCCCC(=O)O`, in assay [2], the inhibition is below 25%. Moreover, the XI50 (mole fraction) in assay [3] is 0.024.

Consider `CCCCCCOc1ccc(CCCCC(=O)C(=O)NCCCC(=O)O)cc1`, for which the inhibition in assay [1] is above 85%; in assay [2] it was below 25%; in the assay listed under Homo sapiens, below 25%. In assay [6], this compound yielded an XI50 (mole fraction) of 0.016.

For the compound `CCOC(=O)CCCNC(=O)C(=O)CCCCCCCCCCNS(=O)(=O)c1ccc(C)cc1`, the values for the inhibition (in assay [1]; in assay [2]; in the assay listed under Homo sapiens) were 59.3%, below 25% and below 25%, respectively.

On to `CCCCCCOc1ccc(OCCCC(=O)C(=O)NCCCCC(=O)O)cc1`, for which the figures for the inhibition (in assay [1]; in assay [2]; in the assay filed under Homo sapiens) were 88%, 82.5% and below 25%, respectively. The compound further yielded an XI50 (mole fraction) in assay [6] of 0.013.

As to `CCCCC/C=C\C/C=C\C/C=C\C/C=C\CCCC(=O)C(F)(F)F`, the XI50 (mole fraction) in assay [7] was 0.036.

`CCCCCCCCc1ccc(OCCCC(=O)C(=O)NCCCC(=O)O)cc1`: the inhibition in assay [1] was above 85%; in assay [2], below 25%; in the assay listed under Homo sapiens, below 25%. This compound also registered an XI50 (mole fraction) in assay [6] of 0.023.

As for `CCOC(=O)CCCNC(=O)C(=O)CCCCCCCCCCCC(=O)O`, the inhibition (in assay [1]; in assay [2]; in the assay listed under Homo sapiens) was below 25% each time.
